Results as given in ChEMBL document CHEMBL1155568, “Biological characterization of fusapyrone and deoxyfusapyrone, two bioactive secondary metabolites of Fusarium semitectum” (J Nat Prod, 2000).
≈ marks a conversion by molar mass, not a printed value.

Experiments:
[1] = Toxicity against Artemia salina larvae; format: organism-based; settings: in vivo
In short: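 Quadruplicate wells; mortality counted after 24 and 36 h at 27 °C. LC50 from probit analysis of dose-mortality data from six independent experiments.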

Solanum lycopersicum = assay: Phytotoxicity in tomato leaf assessed as chlorosis in the leaf at 10^-5 M by tomato cutting assay; format: organism-based; settings: in vivo, 10 µM
In short: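 Young greenhouse tomato plants cut with razor; stems immersed in toxin solutions (10^-3 to 10^-6 M; compound in small MeOH volume diluted with water) 24 h at 22 °C, 12-h photoperiod, fluorescent light. Then moved to distilled water 48 h under same conditions; symptoms (e.g. chlorosis, wilting) scored visually.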

Fusarium verticillioides = assay: Antifungal activity against Fusarium moniliforme ITEM 1497 at 15 ug/disk by paper disk method; format: functional
In short: (§1)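 Agar diffusion: a 0.7% water-agar overlay carrying 10^4 conidia/mL (or yeast cells) is poured on PDA. 6-mm cellulose disks loaded with methanolic compound at 5 or 15 µg/disk are air-dried and applied, with nystatin as comparator. Plates incubated 24-72 h at 25 °C; inhibition halo diameter read from three disks. Agar under each disk is subcultured on PDA to score fungicidal/fungistatic effect. Experiment run twice and averaged.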

Cladosporium cucumerinum = assay: Antifungal activity against Cladosporium cucumerinum ITEM 2095 at 15 ug/disk by paper disk method; format: functional; in short: as §1
Fusarium subglutinans = assay: Antifungal activity against Fusarium subglutinans at 15 ug/disk by paper disk method; format: functional; in short: as §1
Wickerhamomyces anomalus [2] = assay: Antifungal activity against Pichia anomala ITEM 1661 at 15 ug/disk by paper disk method; format: functional
In short: (§2)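 Agar overlay disk diffusion on plant-derived filamentous fungi and yeasts: 0.7% water-agar seeded with 10^4 conidia/mL or a yeast cell suspension, poured over PDA. 6-mm cellulose disks were loaded from methanolic solutions and air-dried, with nystatin as comparator. Plates ran 24-72 h at 25 °C; inhibition halo was measured over three disks. Agar beneath disks was subcultured on PDA to separate fungicidal from fungistatic, scored in four classes; run twice, averaged.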

Kluyveromyces lactis = assay: Antifungal activity against Kluyveromyces lactis ITEM 1656 at 15 ug/disk by paper disk method; format: functional; in short: as §2
[3] = system: Meyerozyma guilliermondii; assay: Antifungal activity against Candida guilliermondii ITEM 1638 at 15 ug/disk by paper disk method; format: functional; in short: as §1
Fusarium oxysporum [4] = assay: Antifungal activity against Fusarium oxysporum ITEM 149 at 15 ug/disk by paper disk method; format: functional; in short: as §1
Ascochyta rabiei = assay: Antifungal activity against Ascochyta rabiei ITEM 1067 at 15 ug/disk by paper disk method; format: functional; in short: as §1
Alternaria citri = assay: Antifungal activity against Alternaria citri ITEM 466 at 15 ug/disk by paper disk method; format: functional
In short: (§3)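 Agar overlay diffusion: 0.7% water-agar with 10^4 conidia/mL of test fungus poured over PDA; 6-mm cellulose disks impregnated with methanolic compound solution, air-dried. Incubated 25 °C for 24-72 h by fungus; growth-inhibition halo diameter from three replicate disks. Agar under disks then subcultured on PDA to score fungicidal/fungistatic classes. Repeated twice, averaged.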

Fusarium oxysporum [5] = assay: Antifungal activity against Fusarium oxysporum ITEM 1462 at 15 ug/disk by paper disk method; format: functional; in short: as §1
Alternaria alternata [6] = assay: Antifungal activity against Alternaria alternata ITEM 468 at 15 ug/disk by paper disk method; format: functional; in short: as §1
Aspergillus flavus = assay: Antifungal activity against Aspergillus flavus ITEM 9 at 15 ug/disk by paper disk method; format: functional; in short: as §1
[7] = system: Penicillium brevicompactum; assay: Antifungal activity against Penicillium brevicompactum ITEM 449 at 15 ug/disk by paper disk method; format: functional; in short: as §2
Saccharomyces cerevisiae = assay: Antifungal activity against Saccharomyces cerevisiae ITEM 1633 at 15 ug/disk by paper disk method; format: functional; in short: as §2
Candida maltosa = assay: Antifungal activity against Candida maltosa ITEM 1639 at 15 ug/disk by paper disk method; format: functional; in short: as §1
Wickerhamomyces anomalus [8] = assay: Antifungal activity against Pichia anomala ITEM 1625 at 15 ug/disk by paper disk method; format: functional; in short: as §2
[9] = system: Fusarium oxysporum f. sp. lycopersici; assay: Antifungal activity against Fusarium oxysporum f. sp. lycopersici ITEM 1462 at 15 ug/disk by paper disk method; format: functional; in short: as §1
[10] = system: Meyerozyma guilliermondii; assay: Antifungal activity against Pichia guilliermondii ITEM 1644 at 15 ug/disk by paper disk method; format: functional; in short: as §2
Alternaria alternata [11] = assay: Antifungal activity against Alternaria alternata ITEM 526 at 15 ug/disk by paper disk method; format: functional; in short: as §1
Botrytis cinerea [12] = assay: Antifungal activity against Botrytis cinerea at 15 ug/disk by paper disk method; format: functional; in short: as §1
[13] = system: Colletotrichum gloeosporioides; assay: Antifungal activity against Colletotrichum gloeosporioides ITEM 1729 at 15 ug/disk by paper disk method; format: functional; in short: as §1
Penicillium verrucosum = assay: Antifungal activity against Penicillium verrucosum ITEM 439 at 15 ug/disk by paper disk method; format: functional; in short: as §2
Fusarium incarnatum = assay: Antifungal activity against Fusarium semitectum ITEM 393 at 15 ug/disk by paper disk method; format: functional; in short: as §1
Fusarium graminearum = assay: Antifungal activity against Fusarium graminearum ITEM 2 at 15 ug/disk by paper disk method; format: functional; in short: as §3
Kluyveromyces marxianus = assay: Antifungal activity against Kluyveromyces fragilis ITEM 1657 at 15 ug/disk by paper disk method; format: functional; in short: as §2
Starmera dryadoides = assay: Antifungal activity against Pichia dryadoides ITEM 1663 at 15 ug/disk by paper disk method; format: functional; in short: as §2
Plenodomus tracheiphilus = assay: Antifungal activity against Phoma tracheiphilla ITEM 1605 at 15 ug/disk by paper disk method; format: functional; in short: as §2
Aspergillus parasiticus = assay: Antifungal activity against Aspergillus parasiticus ITEM 11 at 15 ug/disk by paper disk method; format: functional; in short: as §1
Pichia kluyveri = assay: Antifungal activity against Pichia kluyveri ITEM 1649 at 15 ug/disk by paper disk method; format: functional; in short: as §2
[14] = system: Cladosporium cladosporioides; assay: Antifungal activity against Cladosporium cladosporioides ITEM 2079 at 15 ug/disk by paper disk method; format: functional; in short: as §1
Rhodotorula mucilaginosa = assay: Antifungal activity against Rhodotorula pilimanae at 15 ug/disk by […]; format: functional
Alternaria alternata [15] = assay: Antifungal activity against Alternaria alternata ITEM 511 at 15 ug/disk by paper disk method; format: functional; in short: as §1
Botrytis cinerea [16] = assay: Antifungal activity against Botrytis cinerea ITEM 966 at 15 ug/disk by paper disk method; format: functional; in short: as §1
Alternaria alternata [17] = assay: Antifungal activity against Alternaria alternata ITEM 750 at 15 ug/disk by paper disk method; format: functional; in short: as §1
Fusarium acuminatum = assay: Antifungal activity against Fusarium acuminatum ITEM 795 at 15 ug/disk by paper disk method; format: functional; in short: as §1

CC(=O)OC[C@@H](C)C1=C(O)C(=O)[C@@]2(C)C/C=C(\C)CC/C=C(\C)CC[C@H](O)/C(C)=C/C[C@H]12 [FUSAPROLIFERIN]
LC50 [1]: 23.7 µg/mL (≈ 53.3 µM)

CCCCc1ccc(C(=O)O)nc1 [FUSARIC ACID]
Activity (Solanum lycopersicum): Active

NYSTATIN
inhibition zone (IZ) (Fusarium verticillioides): 18.7 mm | inhibition zone (IZ) (Cladosporium cucumerinum): 32.7 mm | Activity (Fusarium subglutinans): 24 mm | inhibition zone (IZ) (Wickerhamomyces anomalus [2]): 15 mm | inhibition zone (IZ) (Kluyveromyces lactis): 18 mm | inhibition zone (IZ) [3]: 20 mm | inhibition zone (IZ) (Fusarium oxysporum [4]): 19.5 mm | inhibition zone (IZ) (Ascochyta rabiei): 38.5 mm | inhibition zone (IZ) (Alternaria citri): 30 mm | inhibition zone (IZ) (Fusarium oxysporum [5]): 20 mm | inhibition zone (IZ) (Alternaria alternata [6]): 30.2 mm | inhibition zone (IZ) (Aspergillus flavus): 29 mm | inhibition zone (IZ) [7]: 18.3 mm | inhibition zone (IZ) (Saccharomyces cerevisiae): 21 mm | inhibition zone (IZ) (Candida maltosa): 20 mm | inhibition zone (IZ) (Wickerhamomyces anomalus [8]): 18.8 mm | inhibition zone (IZ) [9]: 21.7 mm | inhibition zone (IZ) [10]: 18.5 mm | inhibition zone (IZ) (Alternaria alternata [11]): 28.7 mm | inhibition zone (IZ) (Botrytis cinerea [12]): 31 mm | inhibition zone (IZ) [13]: 38.2 mm | inhibition zone (IZ) (Penicillium verrucosum): 28.2 mm | inhibition zone (IZ) (Fusarium incarnatum): 27 mm | inhibition zone (IZ) (Fusarium graminearum): 25.9 mm | inhibition zone (IZ) (Kluyveromyces marxianus): 19.5 mm | inhibition zone (IZ) (Starmera dryadoides): 19 mm | inhibition zone (IZ) (Plenodomus tracheiphilus): 31.8 mm | inhibition zone (IZ) (Aspergillus parasiticus): 28.7 mm | Activity (Pichia kluyveri): 16.5 mm | inhibition zone (IZ) [14]: 37.3 mm | inhibition zone (IZ) (Rhodotorula mucilaginosa): 28.5 mm | inhibition zone (IZ) (Alternaria alternata [15]): 32.2 mm | inhibition zone (IZ) (Botrytis cinerea [16]): 31.2 mm | inhibition zone (IZ) (Alternaria alternata [17]): 29.2 mm | inhibition zone (IZ) (Fusarium acuminatum): 20.8 mm
